8 molecules from ChEMBL document CHEMBL4020707, “Exploring the influence of indololactone structure on selectivity for binding to the C1 domains of PKCα, PKCε, and RasGRP” (Bioorg Med Chem, 2017) can be followed below.

For test [1], the species on record is Homo sapiens. Kind of test: Selectivity index, ratio of Ki for PKCepsilon (unknown origin) to Ki for RasGRP1 (unknown origin).
The species entered for test [2] is Homo sapiens. The experiment in a line: Selectivity index, ratio of Ki for PKCalpha (unknown origin) to Ki for PKCepsilon (unknown origin).
Test [3] addresses T1, RAS guanyl-releasing protein 1 (Homo sapiens, UniProt O95267).
T1 sequence (O95267 whole entry): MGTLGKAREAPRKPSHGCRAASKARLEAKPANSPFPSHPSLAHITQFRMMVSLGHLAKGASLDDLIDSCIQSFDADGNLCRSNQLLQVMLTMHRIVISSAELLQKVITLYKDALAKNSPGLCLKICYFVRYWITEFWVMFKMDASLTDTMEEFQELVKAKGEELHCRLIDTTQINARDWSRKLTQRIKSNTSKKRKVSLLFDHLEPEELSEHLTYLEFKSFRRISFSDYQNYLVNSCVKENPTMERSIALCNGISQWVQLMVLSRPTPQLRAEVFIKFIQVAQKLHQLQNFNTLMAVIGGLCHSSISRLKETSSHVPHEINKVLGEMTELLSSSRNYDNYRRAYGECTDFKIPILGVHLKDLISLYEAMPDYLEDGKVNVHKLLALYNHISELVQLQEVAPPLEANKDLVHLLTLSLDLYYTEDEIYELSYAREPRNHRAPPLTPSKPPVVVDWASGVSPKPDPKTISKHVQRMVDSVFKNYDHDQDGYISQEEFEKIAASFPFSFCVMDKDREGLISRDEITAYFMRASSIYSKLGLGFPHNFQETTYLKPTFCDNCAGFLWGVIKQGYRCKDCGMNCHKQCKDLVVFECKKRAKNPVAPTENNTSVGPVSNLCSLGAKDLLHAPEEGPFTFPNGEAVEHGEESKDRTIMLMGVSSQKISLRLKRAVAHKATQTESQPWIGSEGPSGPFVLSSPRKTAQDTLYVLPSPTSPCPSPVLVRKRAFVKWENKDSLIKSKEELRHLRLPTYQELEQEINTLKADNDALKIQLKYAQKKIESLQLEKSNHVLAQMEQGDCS
The experiment in a line: Displacement of [20-3H]phorbol 12,13-dibutyrate from RasGRP1 (unknown origin) in the presence of porcine brain phosphatidylserine by scintillation counting. The essentials: (§1)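 Competitive binding against bound [20-3H]PDBu with 100 μg/ml phosphatidylserine present. Each curve used six ligand concentrations, each measured in triplicate. IC50 was obtained by least-squares fit of a theoretical sigmoidal competition curve. Ki was calculated from IC50 after correcting for competition by [3H]PDBu. Values are mean ± SE of at least three independent experiments.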

Test [4] deals with T2, Protein kinase C epsilon type (Homo sapiens, UniProt Q02156).
T2 sequence (Q02156 whole entry): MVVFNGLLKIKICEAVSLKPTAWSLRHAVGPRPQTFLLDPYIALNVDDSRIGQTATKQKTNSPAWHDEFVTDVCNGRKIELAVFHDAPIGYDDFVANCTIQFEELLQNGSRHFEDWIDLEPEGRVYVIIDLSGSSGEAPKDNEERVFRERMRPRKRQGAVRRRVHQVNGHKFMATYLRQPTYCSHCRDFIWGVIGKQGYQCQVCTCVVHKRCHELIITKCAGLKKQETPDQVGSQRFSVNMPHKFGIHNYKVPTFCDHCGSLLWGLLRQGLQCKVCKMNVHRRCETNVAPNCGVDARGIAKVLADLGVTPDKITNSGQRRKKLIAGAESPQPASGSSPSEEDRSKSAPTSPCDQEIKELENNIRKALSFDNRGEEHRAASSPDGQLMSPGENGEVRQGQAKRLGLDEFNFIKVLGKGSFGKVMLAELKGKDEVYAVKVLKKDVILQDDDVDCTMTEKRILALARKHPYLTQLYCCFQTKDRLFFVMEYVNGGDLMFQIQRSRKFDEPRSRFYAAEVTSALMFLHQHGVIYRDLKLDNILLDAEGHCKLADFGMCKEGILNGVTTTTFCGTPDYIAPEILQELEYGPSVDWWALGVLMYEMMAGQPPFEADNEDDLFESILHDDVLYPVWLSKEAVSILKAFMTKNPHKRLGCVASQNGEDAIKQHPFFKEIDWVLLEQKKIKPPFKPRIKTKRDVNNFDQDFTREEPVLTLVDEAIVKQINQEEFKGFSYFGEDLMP
The experiment in a line: Displacement of [20-3H]phorbol 12,13-dibutyrate from PKCepsilon (unknown origin) in the presence of porcine brain phosphatidylserine by scintillation counting. The essentials: as §1

The species named for test [5] is Homo sapiens. Kind of test: Selectivity index, ratio of Ki for PKCalpha (unknown origin) to Ki for RasGRP1 (unknown origin).
Test [6] concerns the target Protein kinase C alpha type (Homo sapiens, UniProt P17252). Kind of test: Displacement of [20-3H]phorbol 12,13-dibutyrate from PKCalpha (unknown origin) in the presence of porcine brain phosphatidylserine by scintillation counting. In outline:
as §1

Broadly, the Ki is a measure of affinity in units of concentration, obtained from inhibition or displacement. Turning to `CCCCCCCCC/C=C1\CC(CO)(COC(=O)c2cn(C)c3ccccc23)OC1=O` (stereo not drawn), the Ratio Ki in test [1] amounted to 0.94; in test [2], 1.8; in test [5] it was 1.7. For the same molecule, the Ki in test [3] was determined as 63.3 nM; in test [4], 59.6 nM; in test [6] it was 106 nM.
Consider `Cc1ccc(C#Cc2ccc(C=C3CC(CO)(COC(=O)c4cn(C)c5ccccc45)OC3=O)cc2)cc1` (stereo not drawn), for which the Ratio Ki in test [1] turned out to be 5.8; in test [2] it was 0.89; in test [5], 5.1. Moreover, the inhibition constant Ki stood at 22.6 nM in test [3], 131 nM in test [4] and 116 nM in test [6].
Consider `CCCC(CCC)C(=O)OCC1(CO)C/C(=C\c2cn(C)c3ccccc23)C(=O)O1` (stereo not drawn), for which the figures for the Ratio Ki in test [1], in test [2] and in test [5] were 53, 0.42 and 22, respectively. For the same molecule, the Ki in test [3] was determined as 0.58 nM; in test [4] it was 31 nM; in test [6], 12.9 nM.
As to `CC(C)CC(C/C=C1\CC(CO)(COC(=O)c2cn(C)c3ccccc23)OC1=O)CC(C)C` (stereo not drawn), the figures for the Ratio Ki in test [1], in test [2] and in test [5] were 0.87, 2.7 and 2.3, respectively. Further, the Ki in test [3] was 31.3 nM; in test [4], 27.3 nM; in test [6], 73 nM.
Regarding `CC(C)=C1CC(CO)(COC(=O)c2cn(C)c3ccccc23)OC1=O` (stereo not drawn), the Ratio Ki in test [1] is 0.45; in test [2], 2.3; in test [5], 1.08. The inhibition constant (Ki) came to 666 nM in test [3], 301 nM in test [4] and 698 nM in test [6].
For the molecule `CCCC(/C=C1\CC(CO)(COC(=O)c2cn(C)c3ccccc23)OC1=O)CCC` (stereo not drawn), the Ratio Ki in test [1] was 2.2; in test [2] it was 1.7; in test [5], 3.8. The inhibition constant (Ki) stood at 133 nM in test [3], 295 nM in test [4] and 504 nM in test [6].
Regarding `Cc1ccc(C#Cc2ccc(/C=C3\CC(CO)(COC(=O)c4cn(C)c5ccccc45)OC3=O)cc2)cc1` (stereo not drawn), the Ratio Ki in test [1] worked out at 3; in test [2], 2.2; in test [5], 6.5. The inhibition constant (Ki) in test [3] turned out to be 40 nM; in test [4], 119 nM; in test [6], 257 nM.
`CC(C)CC(C/C=C1/CC(CO)(COC(=O)c2cn(C)c3ccccc23)OC1=O)CC(C)C` (stereo not drawn): the Ratio Ki in test [1] amounted to 2.4; in test [2] it was 1.5; in test [5], 3.7. Besides, the inhibitory constant (Ki) was 22.6 nM in test [3], 55 nM in test [4] and 83.1 nM in test [6].
